Source: ChEMBL document CHEMBL2440094, “Thiazolidinone-peptide hybrids as dengue virus protease inhibitors with antiviral activity in cell culture” (J Med Chem, 2013)
Active and inactive are the calls of the source. The rule behind the calls is not given here.

Test system: Huh-7
Test: Cytotoxicity against human HuH7 cells at <50 uM after 48 hrs by firefly reporter assay
Type: cell-based
Settings: huh-7, 48 h
How it was run: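 Uninfected Huh-7 cells stably expressing firefly luciferase, seeded 5000/well and incubated overnight at 37 °C. Compound added at 1.56–50 μM, plus 100, 200 and 400 μM, then incubated as for infected cells (further 48 h after the 4 h point). Firefly luminescence read with 70 μM luciferin and 2 mM ATP. Mean of three wells as percent of DMSO control.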

SMILES	Activity
CCCC[C@H](NC(=O)[C@H](CCCCN)NC(=O)[C@H](CCCNC(=N)N)NC(=O)c1ccc(/C=C/C(N)=O)cc1)C(N)=O	Non-toxic
CCCC[C@H](NC(=O)[C@H](CCCCN)NC(=O)[C@H](CCCNC(=N)N)NC(=O)c1ccc(/C=C2\SC(=S)NC2=O)cc1)C(N)=O	Non-toxic
CCCC[C@H](NC(=O)[C@H](CCCCN)NC(=O)[C@H](CCCNC(=N)N)NC(=O)/C=C/c1ccccc1)C(N)=O	Non-toxic
C=CCN1C(=O)/C(=C/c2ccc(C(=O)N[C@@H](CCCNC(=N)N)C(=O)N[C@@H](CCCCN)C(=O)N[C@@H](CCCC)C(N)=O)cc2)SC1=S	Non-toxic
CCCC[C@H](NC(=O)[C@H](CCCCN)NC(=O)[C@H](CCCNC(=N)N)NC(=O)c1ccc(/C=C2\SC(=S)N(C)C2=O)cc1)C(N)=O	Non-toxic

Test system: dengue virus type 2
Test: Antiviral activity against Dengue virus 2 infected in human Huh-7 cells assessed as inhibition of viral replication after 48 hrs by luciferase reporter gene assay
Type: functional, organism-based
Settings: Huh-7, 48 h
How it was run: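 Huh-7 cells seeded 5000/well, incubated overnight at 37 °C, then given compound (1.56–50 μM final, 2-fold series in DMEM with 10% FCS). Dengue 2 renilla luciferase reporter virus (MOI 10) added 4 h later. After 48 h at 37 °C, cells lysed and renilla luminescence read with coelenterazine. At least four wells per concentration, expressed relative to DMSO control. EC50 by nonlinear regression.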

SMILES	EC50 [µM]
CCCC[C@H](NC(=O)[C@H](CCCCN)NC(=O)[C@H](CCCNC(=N)N)NC(=O)c1ccc(/C=C2\SC(=S)NC2=O)cc1)C(N)=O	> 50
C=CCN1C(=O)/C(=C/c2ccc(C(=O)N[C@@H](CCCNC(=N)N)C(=O)N[C@@H](CCCCN)C(=O)N[C@@H](CCCC)C(N)=O)cc2)SC1=S	31.3
CCCC[C@H](NC(=O)[C@H](CCCCN)NC(=O)[C@H](CCCNC(=N)N)NC(=O)c1ccc(/C=C2\SC(=S)N(C)C2=O)cc1)C(N)=O	> 50

Test system: not listed separately
Test: Permeability of the compound by PAMPA
Type: ADME
Settings: read-out: permeability
How it was run: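 PAMPA with precoated trilayer lipid/oil/lipid membranes, donor wells holding 200 μM compound in PBS pH 7.4 (2% DMSO final), in triplicate. Incubated 5 h at room temperature. Donor and acceptor concentrations determined by UV plate reader or HPLC-UV against calibration curves. Pe and mass retention R calculated.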

SMILES	Papp [×10⁻⁶ cm/s]
CCCC[C@H](NC(=O)[C@H](CCCCN)NC(=O)[C@H](CCCNC(=N)N)NC(=O)/C=C/c1ccccc1)C(N)=O	1.26
C=CCN1C(=O)/C(=C/c2ccc(C(=O)N[C@@H](CCCNC(=N)N)C(=O)N[C@@H](CCCCN)C(=O)N[C@@H](CCCC)C(N)=O)cc2)SC1=S	0.42

Test system: Dengue virus
Test: Competitive inhibition of Dengue virus NS2B-NS3 protease expressed in Escherichia coli BL 21 (DE3) using Abz-Nle-Lys-Arg-Arg-Ser-3-(NO2)Tyr as substrate by Cornish-Bowden plot analysis
Settings: not given
How it was run: (§1)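 DEN2 NS2B–NS3 FRET assay run at inhibitor 0–6 μM (prior-series compounds 5–50 μM) and substrate 50, 100, 150 and 200 μM, in triplicate, with inner-filter correction. Ki from Dixon plots (1/v vs [I]) and Ki′ from Cornish-Bowden plots (S/v vs [I]). Inhibition mode assigned from these plots.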

SMILES	inhibition
CCCC[C@H](NC(=O)[C@H](CCCCN)NC(=O)[C@H](CCCNC(=N)N)NC(=O)c1ccc(/C=C/C(N)=O)cc1)C(N)=O	Active
CCCC[C@H](NC(=O)[C@H](CCCCN)NC(=O)[C@H](CCCNC(=N)N)NC(=O)/C=C/c1ccccc1)C(N)=O	Active

Test system: not listed separately
Test: Inhibition of Dengue virus NS2B-NS3 protease expressed in Escherichia coli BL 21 (DE3) using Abz-Nle-Lys-Arg-Arg-Ser-3-(NO2)Tyr as substrate assessed as enzyme-substrate-inhibitor complex by Cornish-Bowden plot analysis
Settings: not given
How it was run: as §1

SMILES	Ki [µM]
CCCC[C@H](NC(=O)[C@H](CCCCN)NC(=O)[C@H](CCCNC(=N)N)NC(=O)c1ccc(/C=C/C(N)=O)cc1)C(N)=O	> 50
CCCC[C@H](NC(=O)[C@H](CCCCN)NC(=O)[C@H](CCCNC(=N)N)NC(=O)/C=C/c1ccccc1)C(N)=O	> 50

Test system: not listed separately
Test: Inhibition of Dengue virus NS2B-NS3 protease expressed in Escherichia coli BL 21 (DE3) using Abz-Nle-Lys-Arg-Arg-Ser-3-(NO2)Tyr as substrate assessed as enzyme-inhibitor complex by Cornish-Bowden plot analysis
Settings: in the assay text read “Dixon plot” for “Cornish-Bowden plot”
How it was run: as §1

SMILES	Ki [µM]
CCCC[C@H](NC(=O)[C@H](CCCCN)NC(=O)[C@H](CCCNC(=N)N)NC(=O)c1ccc(/C=C/C(N)=O)cc1)C(N)=O	8.2
CCCC[C@H](NC(=O)[C@H](CCCCN)NC(=O)[C@H](CCCNC(=N)N)NC(=O)/C=C/c1ccccc1)C(N)=O	6.9

Test system: not listed separately
Test: Inhibition of Dengue virus NS2B-NS3 protease expressed in Escherichia coli BL 21 (DE3) using Abz-Nle-Lys-Arg-Arg-Ser-3-(NO2)Tyr as substrate after 15 mins
Settings: not given

SMILES	IC50 [µM]
CCCC[C@H](NC(=O)[C@H](CCCCN)NC(=O)[C@H](CCCNC(=N)N)NC(=O)c1ccc(/C=C/C(N)=O)cc1)C(N)=O	6.4
CCCC[C@H](NC(=O)[C@H](CCCCN)NC(=O)[C@H](CCCNC(=N)N)NC(=O)/C=C/c1ccccc1)C(N)=O	10.5

Molecular target: Prothrombin (Homo sapiens) (UniProt P00734)
Test: Inhibition of thrombin (unknown origin) using Boc-Val-Pro-Arg-AMC as substrate at 25 uM after 10 mins by continuous fluorimetric assay
Settings: not given
How it was run: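 Thrombin (10 nM) preincubated 15 min with inhibitor (25 μM final) in 50 mM Tris-HCl pH 7.5, 150 mM NaCl, 0.05% Tween 20. Boc-Val-Pro-Arg-AMC then added to 50 μM (Km 16 μM). Fluorescence (ex 355 nm, em 460 nm) followed for 10 min as slope. Triplicate; percent inhibition versus no-inhibitor control.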

SMILES	inhibition
CCCC[C@H](NC(=O)[C@H](CCCCN)NC(=O)[C@H](CCCNC(=N)N)NC(=O)c1ccc(/C=C/C(N)=O)cc1)C(N)=O	inactive
CCCC[C@H](NC(=O)[C@H](CCCCN)NC(=O)[C@H](CCCNC(=N)N)NC(=O)c1ccc(/C=C2\SC(=S)NC2=O)cc1)C(N)=O	13.9%
CCCC[C@H](NC(=O)[C@H](CCCCN)NC(=O)[C@H](CCCNC(=N)N)NC(=O)/C=C/c1ccccc1)C(N)=O	inactive
C=CCN1C(=O)/C(=C/c2ccc(C(=O)N[C@@H](CCCNC(=N)N)C(=O)N[C@@H](CCCCN)C(=O)N[C@@H](CCCC)C(N)=O)cc2)SC1=S	inactive
CCCC[C@H](NC(=O)[C@H](CCCCN)NC(=O)[C@H](CCCNC(=N)N)NC(=O)c1ccc(/C=C2\SC(=S)N(C)C2=O)cc1)C(N)=O	14.8%

Test system: West Nile virus
Test: Inhibition of West Nile virus NS2B-NS3 protease expressed in Escherichia coli BL 21 (DE3) using Abz-Gly-Leu-Lys-Arg-Gly-Gly-3-(NO2)Tyr as substrate at 50 uM after 15 mins
Settings: not given

SMILES	inhibition [%]
CCCC[C@H](NC(=O)[C@H](CCCCN)NC(=O)[C@H](CCCNC(=N)N)NC(=O)c1ccc(/C=C/C(N)=O)cc1)C(N)=O	15.6
CCCC[C@H](NC(=O)[C@H](CCCCN)NC(=O)[C@H](CCCNC(=N)N)NC(=O)c1ccc(/C=C2\SC(=S)NC2=O)cc1)C(N)=O	48.7
CCCC[C@H](NC(=O)[C@H](CCCCN)NC(=O)[C@H](CCCNC(=N)N)NC(=O)/C=C/c1ccccc1)C(N)=O	13.8
C=CCN1C(=O)/C(=C/c2ccc(C(=O)N[C@@H](CCCNC(=N)N)C(=O)N[C@@H](CCCCN)C(=O)N[C@@H](CCCC)C(N)=O)cc2)SC1=S	54.6
CCCC[C@H](NC(=O)[C@H](CCCCN)NC(=O)[C@H](CCCNC(=N)N)NC(=O)c1ccc(/C=C2\SC(=S)N(C)C2=O)cc1)C(N)=O	35

Test system: Dengue virus
Test: Inhibition of Dengue virus NS2B-NS3 protease expressed in Escherichia coli BL 21 (DE3) using Abz-Nle-Lys-Arg-Arg-Ser-3-(NO2)Tyr as substrate at 50 uM after 15 mins
Settings: not given

SMILES	inhibition [%]
CCCC[C@H](NC(=O)[C@H](CCCCN)NC(=O)[C@H](CCCNC(=N)N)NC(=O)c1ccc(/C=C/C(N)=O)cc1)C(N)=O	84.6
CCCC[C@H](NC(=O)[C@H](CCCCN)NC(=O)[C@H](CCCNC(=N)N)NC(=O)c1ccc(/C=C2\SC(=S)NC2=O)cc1)C(N)=O	87.1
CCCC[C@H](NC(=O)[C@H](CCCCN)NC(=O)[C@H](CCCNC(=N)N)NC(=O)/C=C/c1ccccc1)C(N)=O	82.9
C=CCN1C(=O)/C(=C/c2ccc(C(=O)N[C@@H](CCCNC(=N)N)C(=O)N[C@@H](CCCCN)C(=O)N[C@@H](CCCC)C(N)=O)cc2)SC1=S	96
CCCC[C@H](NC(=O)[C@H](CCCCN)NC(=O)[C@H](CCCNC(=N)N)NC(=O)c1ccc(/C=C2\SC(=S)N(C)C2=O)cc1)C(N)=O	89
